Source: ChEMBL document CHEMBL1140923, “Discovery of imidazo[1,2-b]thiazole derivatives as novel SIRT1 activators” (J Med Chem, 2009)
The source made the active and inactive calls. The rule behind the calls is not given here.

Assays:
[1] = Terminal half life in C57BL/6 mouse at 100 mg/kg, po or 10 mg/kg, iv; type: ADME, organism-based; settings: in vivo, read-out: beta t1/2 (converted)
Procedure, shortened: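 Male C57BL/6 mice (18-22 g; 3 per dose group per time point), given 100 mg/kg po as the hydrochloride salt in 2% HPMC + 0.2% DOSS, or 10 mg/kg iv by tail vein in 10% ethanol/40% polyethylene glycol/50% H2O. Plasma was taken at 5, 30, 120 and 360 min after dosing and drug levels were measured.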

Rattus norvegicus = assay: Antidiabetic activity in genetic Zucker fa/fa rat model assessed as increase in glucose disposal rate at 100 mg/kg, po daily once after 4 weeks by hyperinsulinemic-euglycemic clamp; type: functional
Procedure, shortened: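 Zucker fa/fa rats, cannulated 5 days beforehand and fasted 8 h, underwent the clamp after 4 weeks of dosing. [3-3H]glucose tracer was primed and infused, then insulin 25 (mU/kg)/min was started. Variable 50% dextrose held blood glucose at 100 mg/dL over 120 min, with tracer specific activity sampled at 110 and 120 min.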

Mus musculus [2] = assay: Antidiabetic activity in diet-induced obesity C57BL/6 mouse model assessed as reduction of fed blood glucose level at 100 mg/kg, po daily once relative to control
[3] = AUC in Sprague-Dawley rat at 100 mg/kg, po or 10 mg/kg, iv; type: ADME, organism-based; settings: plasma
Procedure, shortened: (§1)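 Male Sprague-Dawley rats (250 g, 3 per dose group) received 100 mg/kg by oral gavage in 2% HPMC + 0.2% DOSS, or 10 mg/kg iv by tail vein in 10% ethanol/40% PEG/50% H2O. Blood was drawn at 0.033-24 h postdose for drug levels.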

[4] = Oral bioavailability in Sprague-Dawley rat at 100 mg/kg; type: ADME, organism-based; settings: in vivo; procedure, shortened: as §1
Mus musculus [5] = assay: Toxicity in diet-induced obesity C57BL/6 mouse model assessed as hemoglobin at 100 mg/kg, po daily once for 10 weeks; type: organism-based; parameters: dose 100 mg/kg, route oral; settings: in vivo, 1680 h
Procedure, shortened: (§2)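 Male C57BL/6 mice were fed a 60%-fat diet from 9 weeks of age until about 40 g, in groups of 6-10. They were dosed by oral gavage once daily in 2% HPMC + 0.2% DOSS, with 29 at 100 mg/kg and rosiglitazone at 5 mg/kg, alongside vehicle groups on lean and high-fat diet. Fed glucose was read at weeks 2, 4, 6, 8 and 10. Clinical chemistry and hematology were also measured. Analysis by ANOVA.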

Cytochrome P450 3A4 = Cytochrome P450 3A4 (Homo sapiens, UniProt P08684); assay: Inhibition of CYP3A4 at 25 uM; type: ADME
Cytochrome P450 3A4, sequence (P08684 whole entry): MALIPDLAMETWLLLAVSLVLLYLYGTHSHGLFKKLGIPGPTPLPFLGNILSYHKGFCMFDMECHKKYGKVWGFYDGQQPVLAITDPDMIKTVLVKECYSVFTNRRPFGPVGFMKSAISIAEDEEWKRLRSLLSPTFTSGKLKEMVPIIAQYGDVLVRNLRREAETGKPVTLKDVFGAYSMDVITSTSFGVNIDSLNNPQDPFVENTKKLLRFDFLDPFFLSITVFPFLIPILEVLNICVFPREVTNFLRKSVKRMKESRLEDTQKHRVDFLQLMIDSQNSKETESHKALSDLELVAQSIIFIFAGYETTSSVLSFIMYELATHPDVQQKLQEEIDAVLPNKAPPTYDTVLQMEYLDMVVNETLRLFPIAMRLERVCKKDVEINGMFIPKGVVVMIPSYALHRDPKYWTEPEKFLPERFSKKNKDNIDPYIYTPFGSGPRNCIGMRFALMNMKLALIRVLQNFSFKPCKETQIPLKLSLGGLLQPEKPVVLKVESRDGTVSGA
Procedure, shortened: (§3)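 Inhibition of CYP isozymes was tested up to a highest concentration of 25 µM.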

[6] = target: T1, NAD-dependent protein deacetylase sirtuin-1 (Homo sapiens) (UniProt Q96EB6); assay: Activation of human SIRT1 expressed in Escherichia coli BL21Start assessed as concentration required to increase 50% enzyme activity by mass spectrometry assay
T1 sequence (whole entry): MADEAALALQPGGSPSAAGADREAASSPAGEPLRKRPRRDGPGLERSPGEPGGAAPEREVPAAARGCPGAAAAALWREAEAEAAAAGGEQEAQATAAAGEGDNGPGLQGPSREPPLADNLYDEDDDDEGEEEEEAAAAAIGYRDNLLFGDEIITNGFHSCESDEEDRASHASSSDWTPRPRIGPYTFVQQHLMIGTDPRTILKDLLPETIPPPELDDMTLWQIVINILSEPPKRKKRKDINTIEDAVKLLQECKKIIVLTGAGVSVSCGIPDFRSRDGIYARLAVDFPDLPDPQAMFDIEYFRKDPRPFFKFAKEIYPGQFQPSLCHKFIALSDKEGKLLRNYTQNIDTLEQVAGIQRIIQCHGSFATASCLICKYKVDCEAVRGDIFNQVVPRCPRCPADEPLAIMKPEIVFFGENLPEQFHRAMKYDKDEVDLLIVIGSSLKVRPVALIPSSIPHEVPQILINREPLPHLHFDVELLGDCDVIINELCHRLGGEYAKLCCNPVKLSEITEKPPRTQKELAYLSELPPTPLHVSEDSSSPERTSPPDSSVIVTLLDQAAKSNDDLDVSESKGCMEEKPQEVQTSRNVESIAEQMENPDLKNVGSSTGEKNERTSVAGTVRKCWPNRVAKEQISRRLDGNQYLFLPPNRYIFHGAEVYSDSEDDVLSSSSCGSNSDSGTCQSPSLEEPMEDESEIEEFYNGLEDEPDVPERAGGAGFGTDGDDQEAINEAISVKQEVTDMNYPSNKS
Procedure, shortened: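 Truncated SIRT1 was expressed in E. coli BL21Start (DE3) and purified on Ni2+ chelate. Reaction: 10 nM enzyme, 0.5 µM biotinylated, fluorophore-tagged p53-derived 20-mer acetyl-lysine peptide and 120 µM NAD+, in 50 mM Tris-acetate pH 8 with NaCl, KCl, MgCl2, 5 mM DTT and 0.05% BSA; DMSO vehicle; 25 min at 25 °C. Stopped with formic acid/nicotinamide; acetylated versus deacetylated peptide read by mass spectrometry. EC1.5 is the concentration raising activity by 50%, the mean of three titration curves.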

[7] = Inhibition of sodium channel site 2
Mus musculus [8] = assay: Antidiabetic activity in ob/ob mouse model assessed as reduction of fasting blood glucose level at 100 mg/kg, po daily once after 1 week relative to control; type: functional, organism-based; parameters: dose 100 mg/kg
Procedure, shortened: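 ob/ob mice received at 6 weeks of age were kept on a 60%-fat diet from at least 1 week before the study. They were sorted by body weight and glucose, then gavaged once daily with 100 mg/kg or vehicle (2% HPMC + 0.2% DOSS). Fasting blood glucose was measured. Analysis by one-way ANOVA with Dunnett's test.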

Mus musculus [9] = assay: Antidiabetic activity in diet-induced obesity C57BL/6 mouse model assessed as reduction of plasma insulin level at 100 mg/kg, po daily once after 10 weeks; type: functional, organism-based; parameters: dose 100 mg/kg; procedure, shortened: as §2
Cytochrome P450 2D6 = Cytochrome P450 2D6 (Homo sapiens, UniProt P10635); assay: Inhibition of CYP2D6 at 25 uM; type: ADME; procedure, shortened: as §3
Cytochrome P450 2D6, sequence (P10635 whole entry): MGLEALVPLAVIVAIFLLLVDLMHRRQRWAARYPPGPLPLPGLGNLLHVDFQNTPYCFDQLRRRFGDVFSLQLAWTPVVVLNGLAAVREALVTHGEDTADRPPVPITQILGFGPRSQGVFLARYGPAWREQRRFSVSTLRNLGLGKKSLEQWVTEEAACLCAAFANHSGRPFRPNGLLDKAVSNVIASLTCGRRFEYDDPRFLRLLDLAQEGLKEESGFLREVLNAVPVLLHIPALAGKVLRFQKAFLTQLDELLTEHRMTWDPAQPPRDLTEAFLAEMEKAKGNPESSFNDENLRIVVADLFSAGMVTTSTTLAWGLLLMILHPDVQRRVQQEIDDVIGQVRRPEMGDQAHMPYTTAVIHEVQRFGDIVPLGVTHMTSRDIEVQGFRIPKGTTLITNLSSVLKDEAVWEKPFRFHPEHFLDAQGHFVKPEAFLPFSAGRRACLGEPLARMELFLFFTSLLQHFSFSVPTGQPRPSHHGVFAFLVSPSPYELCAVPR

[10] = target: Sodium-dependent noradrenaline transporter (Homo sapiens, UniProt P23975); assay: Inhibition of norepinephrine transporter
Sodium-dependent noradrenaline transporter, sequence (P23975 whole entry): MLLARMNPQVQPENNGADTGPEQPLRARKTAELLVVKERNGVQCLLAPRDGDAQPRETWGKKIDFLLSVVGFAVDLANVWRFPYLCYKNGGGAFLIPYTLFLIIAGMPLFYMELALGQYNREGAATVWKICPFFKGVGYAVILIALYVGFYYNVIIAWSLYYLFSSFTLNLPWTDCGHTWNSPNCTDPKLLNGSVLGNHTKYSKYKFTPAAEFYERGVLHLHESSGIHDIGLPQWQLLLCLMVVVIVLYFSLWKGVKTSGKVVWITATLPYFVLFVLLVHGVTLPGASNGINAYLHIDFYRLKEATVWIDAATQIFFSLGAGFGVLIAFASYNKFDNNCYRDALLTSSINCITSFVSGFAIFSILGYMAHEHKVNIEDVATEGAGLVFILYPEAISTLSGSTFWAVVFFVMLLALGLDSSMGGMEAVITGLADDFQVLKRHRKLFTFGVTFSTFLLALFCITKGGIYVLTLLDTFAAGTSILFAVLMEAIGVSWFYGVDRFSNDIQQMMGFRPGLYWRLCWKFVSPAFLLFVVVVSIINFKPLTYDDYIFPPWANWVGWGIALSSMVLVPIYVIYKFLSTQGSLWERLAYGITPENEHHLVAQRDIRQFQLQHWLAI

Mus musculus [11] = assay: Antidiabetic activity in diet-induced obesity C57BL/6 mouse model assessed as reduction of plasma insulin level at 100 mg/kg, po daily once after 2 weeks; type: functional, organism-based; parameters: dose 100 mg/kg; procedure, shortened: as §2
Salmonella typhimurium = assay: Mutagenic activity in Salmonella Typhimurium TA98 in absence of S9 activation; type: toxicity, organism-based; settings: salmonella enterica subsp. enterica serovar typhimurium

half-life [1]: 5 h | AUC [3]: 3700 ng·h/mL | bioavailability [4]: 25% | Activity (Cytochrome P450 3A4): Not Active | Activity [6]: 0.16 µM | IC50 [7]: 3370 nM | Activity (Cytochrome P450 2D6): Not Active | IC50 [10]: 2470 nM
SMILES: O=C(Nc1ccccc1-c1cn2c(CN3CCNCC3)csc2n1)c1cnc2ccccc2n1
Activity (Rattus norvegicus): 20% | Activity (Mus musculus [2]): Active | Activity (Mus musculus [5]): Active | Activity (Mus musculus [8]): Active | Activity (Mus musculus [9]): Active | Activity (Mus musculus [11]): Active | Activity (Salmonella typhimurium): Non-toxic
